Experimental data taken from ChEMBL document CHEMBL2440013, “New quaternary ammonium camphor derivatives and their antiviral activity, genotoxic effects and cytotoxicity” (Bioorg Med Chem, 2013).
pEC50: −log10 of the molar value. Where a name gives a salt, the structure may show the parent alone.

How the values were obtained:
[1] = Toxicity in Escherichia coli BL21(DE3) expressing pET36b-gfp assessed as inhibition of IPTG-induced reporter protein GFP synthesis at 150 uM after 1.5 hrs by fluorophotometry relative to control; details: Escherichia coli BL21(DE3) cells expressing pET36b-gfp, read-out: Activity
How it was run: (§1)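 E. coli BL21(DE3) carrying the IPTG-inducible gfp plasmid was grown in LB at 37 °C with shaking to D600 0.4–0.5, then treated with compound for 1.5 h. OD600 and GFP emission 500–600 nm (excitation 491 nm) were read. Control cells were untreated, with 1 mM IPTG (final) added after 1.5 h. Fluorescence decreases of 20% and 50% versus control were counted as toxic and extremely toxic.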

Escherichia coli [2] = experiment: Induction of mutagenicity in Escherichia coli BL21(DE3) expressing pRAC-gfp assessed as modulation of reporter protein GFP synthesis at 150 uM incubated for 1.5 hrs followed by plasmid maturation measured after 1.5 hrs by fluorophotometry relative to control; type: toxicity
[3] = Selectivity index, ratio of CTD50 for MDCK cells to EC50 for Influenza A virus California/07/09(H1N1) pdm09 infected in MDCK cells; type: toxicity, cell-based; details: dog, read-out: Selectivity Index
How it was run: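 CTD50 came from MDCK cells given twofold dilutions (1000–4 µg/ml) in MEM for 48 h at 37 °C, 5% CO2. CTD50 was the concentration halving OD versus control. SI is CTD50 divided by EC50 from the haemagglutination-based antiviral assay.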

[4] = Antiviral activity against Influenza virus A/California/07/09 (H1N1)pdm09 infected in MDCK cells assessed as inhibition of viral replication incubated for 1 hr prior to viral infection measured after 48 hrs by hemagglutination reaction; type: functional, cell-based, Influenza A virus (A/California/07/2009(H1N1))
How it was run: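 MDCK monolayers in MEM were pre-incubated with compound for 1 h at 37 °C before infection, then held 48 h at 37 °C in 5% CO2. Virus yield was read by haemagglutination: equal volumes of supernatant and 1% chicken erythrocytes, 60 min at room temperature. Triplicates were run. EC50 was the concentration that halved virus production (0.3 log10 EID50 titre drop).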

[5] = Cytotoxicity against MDCK cells after 48 hrs by MTT assay; type: cell-based, Canis lupus familiaris; details: dog, read-out: CTD50
How it was run: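 MDCK cells were grown in MEM at 37 °C, 5% CO2 to a confluent monolayer. They were then exposed for 48 h to twofold dilutions (1000–4 µg/ml in MEM), washed twice with saline, and given MTT ([…] in saline) for 1 h. Formazan was dissolved in DMSO and OD read at 535 nm. Triplicates were run. CTD50 is the concentration halving OD versus control wells.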

Escherichia coli [6] = experiment: Induction of mutagenicity in Escherichia coli BL21(DE3) expressing pRAC-gfp assessed as induction of reporter protein GFP synthesis at 10 ug/ml incubated for 1.5 hrs followed by plasmid maturation measured after 1.5 hrs by fluorophotometry; type: toxicity
How it was run: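 BL21(DE3) carried pRAC-gfp, with GFP under the Proteus mirabilis recA regulatory region. Cells were grown in LB at 37 °C with shaking to OD600 0.4–0.5, given compound, grown 1.5 h, then held 1.5 h at 4–6 °C for chromophore maturation. OD600 and GFP emission (500–600 nm, excitation 491 nm) were measured. Controls were water (negative) and nalidixic acid […] (positive). Result is % change in GFP versus control.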

[7] = Toxicity in Escherichia coli BL21(DE3) expressing pET36b-gfp assessed as inhibition of IPTG-induced reporter protein GFP synthesis at 2 uM after 1.5 hrs by fluorophotometry relative to control; details: Escherichia coli BL21(DE3) cells expressing pET36b-gfp, read-out: Activity; how it was run: as §1
Escherichia coli [8] = experiment: Induction of mutagenicity in Escherichia coli BL21(DE3) expressing pRAC-gfp assessed as modulation of reporter protein GFP synthesis at 2 uM incubated for 1.5 hrs followed by plasmid maturation measured after 1.5 hrs by fluorophotometry; type: toxicity
U-937 = experiment: Cytotoxicity against human U937 cells after 72 hrs by MTT assay; type: functional
How it was run: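 Cells were grown in RPMI-1640 with 10% embryonic calf serum, 2 mmol/L L-glutamine, gentamicin and lincomycin. Compounds in DMSO were added, then 72 h at 37 °C, 5% CO2. Three wells per concentration, with untreated cells as control. 1% MTT for 4 h, DMSO for 15 min, OD 570 nm. CTD50 is the concentration killing 50% of cells.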

Compound | selectivity ratio [3] | pEC50 ([4]; Influenza A virus, pdm09, MDCK) | CC50 at 48 h [5] [µM] | also measured
CC[N+](CC)(CCCCCCCC[N+](CC)(CC)CC/N=C1\C[C@H]2CC[C@]1(C)C2(C)C)CC/N=C1\C[C@H]2CC[C@]1(C)C2(C)C | 42 | 4.88 | 552 | inhibition at 1.5 h, 150 µM [1]: 67%; Activity (Escherichia coli [2]): 57%
CC[N+](CC)(CC)CC/N=C1\C[C@H]2CC[C@]1(C)C2(C)C | 13 | 3.85 | 1780 | –
NC12CC3CC(CC(C3)C1)C2 [AMANTADINE] | 4 | – | 284 | pEC50 ([4]; mdck): 4.19
CC[N+](CC)(CCCCC[N+](CC)(CC)CC/N=C1\C[C@H]2CC[C@]1(C)C2(C)C)CC/N=C1\C[C@H]2CC[C@]1(C)C2(C)C | 87 | 4.83 | 1280 | –
CCN(CC)CC/N=C1\C[C@H]2CC[C@]1(C)C2(C)C | 81 | 5.00 | 807 | –
CCn1cc(C(=O)O)c(=O)c2ccc(C)nc21 [NALIDIXIC ACID] | – | – | – | Activity (Escherichia coli [6]): 500%
CC[N+](CC)(CC/N=C1\C[C@H]2CC[C@]1(C)C2(C)C)Cc1ccc(C[N+](CC)(CC)CC/N=C2\C[C@H]3CC[C@]2(C)C3(C)C)cc1 | 33 | 4.36 | 1450 | –
CC[N+](CC)(CCCCCCCCC[N+](CC)(CC)CC/N=C1\C[C@H]2CC[C@]1(C)C2(C)C)CC/N=C1\C[C@H]2CC[C@]1(C)C2(C)C | 82 | 5.16 | 578 | inhibition at 1.5 h, 150 µM [1]: 65%; Activity (Escherichia coli [2]): 51%
CC12CCC(CC1=O)C2(C)C (single isomer, unassigned; (+)) [CAMPHOR] | 2 | – | 3290 | inhibition at 1.5 h, 2 µM [7]: 6%; Activity (Escherichia coli [8]): 5%; pEC50 ([4]; mdck): 2.78
CC[N+](CC)(CCCCCC[N+](CC)(CC)CC/N=C1\C[C@H]2CC[C@]1(C)C2(C)C)CC/N=C1\C[C@H]2CC[C@]1(C)C2(C)C.[Br-].[Br-] | 21 | 4.09 | 1710 | CTD50 (U-937): 82.1 µM
CC[N+](C)(CC)CC/N=C1\C[C@H]2CC[C@]1(C)C2(C)C | – | 4.39 | 1890 | –
CC[N+](CC)(CCCCCCCCCCCC[N+](CC)(CC)CC/N=C1\C[C@H]2CC[C@]1(C)C2(C)C)CC/N=C1\C[C@H]2CC[C@]1(C)C2(C)C | 2 | 4.22 | 128 | inhibition at 1.5 h, 150 µM [1]: 89%; Activity (Escherichia coli [2]): 74%
CC(N)C1C[C@@H]2CC[C@H]1C2 (stereo partly specified) [DEITIFORIN] | – | – | 1270 | –
CC[N+](CC)(CCCCCCCCCC[N+](CC)(CC)CC/N=C1\C[C@H]2CC[C@]1(C)C2(C)C)CC/N=C1\C[C@H]2CC[C@]1(C)C2(C)C | 5 | 4.26 | 285 | inhibition at 1.5 h, 150 µM [1]: 78%; Activity (Escherichia coli [2]): 70%
CC(N)C12CC3CC(CC(C3)C1)C2 (stereo unspecified) [RIMANTADINE HYDROCHLORIDE] | 5 | 4.17 | 335 | –
